# Source: paper PMC10668576 (RSC Advances, 2023)
# Columns and labels:
# Staphylococcus aureus [1] = test: Disk diffusion inhibition zones; type: cell-based; conditions: 24 h
# In short: (§1)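 Test compound was dissolved in DMSO at 1000 μg mL−1 and soaked onto sterile 6 mm filter-paper discs. Discs were placed on Mueller–Hinton agar inoculated with fresh cultures suspended in sterile physiological water, then incubated at 37 °C for 24 h. DMSO discs served as negative control, with azithromycin (30 mg mL−1) as reference. Clear-zone width was read in mm with a transparent ruler.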
# Pseudomonas aeruginosa [2] = test: Disk diffusion inhibition zones; type: cell-based; conditions: 24 h
# In short: as §1
# Klebsiella pneumoniae [3] = test: Disk diffusion inhibition zones; type: cell-based; conditions: 24 h
# [4] = test system: Staphylococcus epidermidis; test: Minimum inhibitory concentration, serial dilution; type: cell-based
# In short: (§2)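 Inoculum was 10^6 cfu mL−1, incubated at 37 °C for 18–24 h. Wells were inspected for presence or absence of growth, and MIC was taken as the lowest concentration preventing growth. Each organism was tested on three separate occasions.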
# Klebsiella pneumoniae [5] = test: Minimum inhibitory concentration, serial dilution; type: cell-based
# [6] = test system: Stenotrophomonas maltophilia; test: Minimum inhibitory concentration, serial dilution; type: cell-based
# In short: as §2
# Pseudomonas aeruginosa [7] = test: Minimum inhibitory concentration, serial dilution; type: cell-based
# In short: as §2
# Escherichia coli [8] = test: Minimum inhibitory concentration, serial dilution; type: cell-based
# In short: as §2
# Bacillus cereus [9] = test: Minimum inhibitory concentration, serial dilution; type: cell-based
# In short: as §2
# Aeromonas sobria [10] = test: Disk diffusion inhibition zones; type: cell-based; conditions: 24 h
# In short: as §1
# [11] = test system: Staphylococcus epidermidis; test: Disk diffusion inhibition zones; type: cell-based; conditions: 24 h
# In short: as §1
# Staphylococcus aureus [12] = test: Minimum inhibitory concentration, serial dilution; type: cell-based; conditions: Muller Hinton broth, 37 °C, 18 to 24 h
# In short: as §2
# [13] = test system: Stenotrophomonas maltophilia; test: Disk diffusion inhibition zones; type: cell-based; conditions: 24 h
# In short: as §1
# Bacillus cereus [14] = test: Disk diffusion inhibition zones; type: cell-based; conditions: 24 h
# In short: as §1
# Aeromonas sobria [15] = test: Minimum inhibitory concentration, serial dilution; type: cell-based
# In short: as §2
# Escherichia coli [16] = test: Disk diffusion inhibition zones; type: cell-based; conditions: 24 h
# In short: as §1
# [17] = Acute parenteral toxicity in rats; type: in vivo; conditions: 0.5 to 50 mg per kg body weight, 14 days observation
# In short: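 Single parenteral dose of test compound dissolved in ethanol with gentle heating, given by tuberculin syringe following OECD 425 to female albino Wistar rats (190 ± 20 g), 3 per dose, at 0.5, 1, 10, 30 or 50 mg kg−1. Controls were ethanol-injected and non-injected rats. Rats were observed every 30 min for 6 h, then through 24 h and daily to 14 days. Organs were examined macroscopically and weighed on day 15.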
# burn wounds = test: Burn healing assay in rats; type: in vivo, albino Wistar female rats; conditions: 1% cream, one application per 24 h on burn wound, n = 3
SMILES,zone of inhibition at 1000 µg/mL (Staphylococcus aureus [1]),zone of inhibition at 1000 µg/mL (Pseudomonas aeruginosa [2]),zone of inhibition at 1000 µg/mL (Klebsiella pneumoniae [3]),MIC [4],MIC (Klebsiella pneumoniae [5]),MIC [6],MIC (Pseudomonas aeruginosa [7]),MIC (Escherichia coli [8]),MIC (Bacillus cereus [9]),zone of inhibition at 1000 µg/mL (Aeromonas sobria [10]),zone of inhibition at 1000 µg/mL [11],MIC (Staphylococcus aureus [12]; Staphylococcus aureus),zone of inhibition at 1000 µg/mL [13],zone of inhibition at 1000 µg/mL (Bacillus cereus [14]),MIC (Aeromonas sobria [15]),zone of inhibition at 1000 µg/mL (Escherichia coli [16]),Mortality [17],Signs of toxicity [17],Day utilized for recovery (burn wounds),MIC (Staphylococcus aureus [12])
"O=C(O)c1cc(N=Nc2nccs2)ccc1O [Compound 3, 2-Hydroxy-5-(thiazol-2-yldiazenyl)benzoic acid]",12 ± 0.23 mm,10 ± 0.33 mm,11 ± 0.31 mm,10 µg/mL,80 µg/mL,40 µg/mL,80 µg/mL,60 µg/mL,20 µg/mL,10 ± 0.31 mm,14 ± 0.25 mm,10 µg/mL,8 ± 0.11 mm,10 ± 0.03 mm,20 µg/mL,9 mm,,,,
"O=C(Nc1nccs1)c1cc(N=Nc2nccs2)ccc1O [Compound 3a, 2-Hydroxy-N-(thiazol-2-yl)-5-(thiazol-2-yldiazenyl)benzamide]",13 ± 0.21 mm,9 mm,13 ± 0.22 mm,80 µg/mL,200 µg/mL,60 µg/mL,60 µg/mL,80 µg/mL,100 µg/mL,10 ± 0.15 mm,18 ± 0.26 mm,10 µg/mL,9 ± 0.28 mm,10 ± 0.23 mm,40 µg/mL,9 ± 0.33 mm,no occurrences of mortality,did not display any noteworthy signs of toxicity,26 days,
"O=C(Nc1nc2ccccc2s1)c1cc(N=Nc2nccs2)ccc1O [Compound 3b, N-(Benzo[d]thiazol-2-yl)-2-hydroxy-5-(thiazol-2-yldiazenyl)benzamide]",13 ± 0.58 mm,9 mm,14 ± 0.28 mm,10 µg/mL,80 µg/mL,20 µg/mL,40 µg/mL,20 µg/mL,80 µg/mL,10 ± 0.28 mm,14 ± 0.23 mm,20 µg/mL,10 ± 0.04 mm,10 ± 0.33 mm,10 µg/mL,9 ± 0.14 mm,no occurrences of mortality,did not display any noteworthy signs of toxicity,24 days,
"O=C(Nc1ccc(S(=O)(=O)c2nccs2)cc1)c1cc(N=Nc2nccs2)ccc1O [Compound 3c, 2-Hydroxy-5-(thiazol-2-yldiazenyl)-N-(4-(thiazol-2-ylsulfonyl)phenyl)benzamide]",16 ± 0.09 mm,9 ± 0.33 mm,12 ± 0.11 mm,40 µg/mL,,40 µg/mL,,20 µg/mL,,10 ± 0.33 mm,12 ± 0.43 mm,10 µg/mL,9 ± 0.21 mm,10 ± 0.13 mm,40 µg/mL,9 ± 0.16 mm,no occurrences of mortality,did not display any noteworthy signs of toxicity,27 days,
"CC[C@H]1OC(=O)[C@H](C)[C@@H](O[C@H]2C[C@@](C)(OC)[C@@H](O)[C@H](C)O2)[C@H](C)[C@@H](O[C@@H]2O[C@H](C)C[C@H](N(C)C)[C@H]2O)[C@](C)(O)C[C@@H](C)CN(C)[C@H](C)[C@@H](O)[C@]1(C)O [azithromycin, reference compound]",15 ± 0.09 mm,7 ± 0.14 mm,20 ± 0.26 mm,80 µg/mL,60 µg/mL,40 µg/mL,,20 µg/mL,80 µg/mL,18 ± 0.41 mm,11 ± 0.32 mm,40 µg/mL,10 ± 0.02 mm,11 ± 0.31 mm,20 µg/mL,7 ± 0.32 mm,,,,20 µg/mL
